Reference: ChEMBL document CHEMBL1156978, “Improving binding specificity of pharmacological chaperones that target mutant superoxide dismutase-1 linked to familial amyotrophic lateral sclerosis using computational methods” (J Med Chem, 2010)
Active and inactive are the calls of the source. No cut-off for these calls is given here.

How the values were obtained:
[1] = target: Superoxide dismutase [Cu-Zn] (Homo sapiens) (UniProt P00441); assay: Binding affinity to human GST-SOD1 expressed in Escherichia coli Rosetta at 100 uM in presence of human plasma by reverse phase HPLC analysis; type: cell-free
Superoxide dismutase [Cu-Zn] (Homo sapiens), sequence (P00441 whole entry, the tested form may be a part): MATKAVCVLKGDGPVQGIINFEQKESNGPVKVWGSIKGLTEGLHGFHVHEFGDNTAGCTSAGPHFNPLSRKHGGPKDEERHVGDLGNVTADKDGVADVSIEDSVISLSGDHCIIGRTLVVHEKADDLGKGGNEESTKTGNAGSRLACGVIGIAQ
In short: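 GST-SOD-1 fusion (final 75μM) added to 1 ml human blood plasma with compound at 100μM; shaken 60 rpm, 4°C, 24 h. Complex captured on glutathione-sepharose (4°C, 1 h), compound released with 5% TFA and quantified by C18 reverse-phase HPLC (40-100% acetonitrile/0.2% TFA gradient, 20 min). Buffer-only control taken as theoretical maximum for relative binding; GST tag alone as control.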

[2] = species on record: Homo sapiens; assay: Inhibition of human GST-SOD1 A4V mutant aggregation expressed in Escherichia coli Rosetta assessed as dimeric enzyme level at 75 uM by […]
[3] = species on record: Homo sapiens; assay: Inhibition of human GST-SOD1 A4V and N53A mutant aggregation expressed in Escherichia coli Rosetta assessed as dimeric enzyme level at 75 uM by […]
In short: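 Metal-free SOD-1 mutant prepared by dialysis against acetate pH 3.8/10mM EDTA, then pH 5.5/100mM NaCl; chelex-treated buffers, plastic tubes. Dimer purified on Superdex 75. Apoprotein 25μM preincubated with compound 75μM, 37°C, 15 min; aggregation started with 5mM EDTA at 37°C. Aliquots analysed by Superdex 200 gel filtration in TBS pH 7.4 (220/276 nm); dimer estimated from peak area.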

[4] = species on record: Homo sapiens; assay: Inhibition of human GST-SOD1 A4V mutant aggregation expressed in Escherichia coli Rosetta assessed as dimeric enzyme level at 20 uM […]
In short: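 Metal-free SOD-1 A4V apoprotein (25μM) preincubated with increasing compound concentrations, 37°C, 15 min, then 5mM EDTA added and aggregation run 4 hrs at 37°C. Dimer measured by size exclusion chromatography peak area; percentage inhibition calculated against untreated A4V.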

SMILES | Activity [1] | Activity [2] | Activity [3] | Activity [4]
O=c1cc(Nc2ccc3ccccc3c2)[nH]c(=O)[nH]1 | inactive | Active |  | 
O=c1cc(Nc2ccc(Cl)cc2F)[nH]c(=O)[nH]1 | inactive |  |  | 
O=c1[nH]nc(SCc2ccccc2)c(=O)[nH]1 | inactive | Active | inactive | Active

Next, values leading:

Activity [1] | Activity [2] | Activity [3] | Activity [4] | SMILES
inactive | Active |  |  | O=c1[nH]nc(SCc2c(F)cccc2Cl)c(=O)[nH]1
inactive | Active |  |  | O=c1[nH]nc(SCc2ccccc2Cl)c(=O)[nH]1
 |  | inactive | Active | O=c1[nH]cc(CSc2n[nH]c(=O)[nH]c2=O)c(=O)[nH]1
